From paper PMC9339567 (Journal of Food and Drug Analysis, 2016)
Entries after “also recorded” stand apart in the source; their conditions may differ. Where no end group is shown, it is not given here.

Key:
[1] = ref 32 (Sampath Kumar et al); cited from earlier work
[2] = cited from earlier work
[3] = ref 28 (Tanzadehpanah et al); cited from earlier work
HFLF-PI 5 cells = assay: Cytotoxicity assay; format: cell-based, human; conditions: 0–1 mg/mL, MTT 570 nm
Summary of the method: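 HFLF-PI 5 human lung cells were grown in RPMI with penicillin/streptomycin and 10% FBS at 37°C, 5% CO2. Cells were seeded at 1 × 10^5 cells/mL and, at 75% confluence, exposed to test compound at 0–1 mg/mL for 24, 48 or 72 hours, with PBS as control. After PBS washes, MTT (5 mg/mL stock) was added overnight at 37°C and formazan dissolved in DMSO. A570 was read and cytotoxicity % calculated relative to control.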

[4] = DPPH radical scavenging assay; conditions: 15 μg/mL; absorbance 517 nm, 30 minutes in dark, room temperature; triplicate
Summary of the method: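 Test compound at 0.007–1 mg/mL, or GSH positive control over the same range, was mixed with an equal volume of 99.5% ethanol containing 0.02% DPPH. The mixture was held 30 minutes in the dark at room temperature and A517 read, with distilled water replacing sample as control. Scavenging % = (Acontrol − Asample)/Acontrol × 100; triplicate.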

[5] = ABTS radical scavenging activity assay; conditions: 6 minutes incubation, absorbance 734 nm; triplicate

For ACFL, the “Inhibition of the oxidation process relative to α-tocopherol” value [1] is given as “greater levels of inhibition of the oxidation process”.

In the case of HGPLGPL, the “Activity against ROS and linoleic acid peroxidation” value [2] is listed as “strong activity”.

In the case of LTEQESGVPVMK, the “IC50 DPPH radical scavenging” value [3] is listed as 28.6 ± 1.08 µg/mL.

In the case of WESLSRLLG [WG-9], the “Effect on cell viability” value (HFLF-PI 5 cells; 24 hours, triplicate) is reported as “no significantly effect on cell viability; also recorded: no significant cytotoxic effect”, the “Effect on cell viability” value (HFLF-PI 5 cells; 48 hours, p < 0.05) is reported as “significantly reduced” and the “Effect on cell viability” value (HFLF-PI 5 cells; 72 hours, p < 0.05) is reported as “significantly reduced”.

For glutathione [GSH], the DPPH-radical scavenging [4] was 67% and the “IC50 ABTS radical scavenging” value [5] was < 15 µg/mL.
